# TLR4 MyD88 comp: blocks binding of human TLR4 to MyD88 | inhibition, % at 8.4 µM | O00206+Q99836 | 200,000 tested, 0.18% active | HeLa CL3-4 TLR4/MyD88 BLA complementation, FRET ratio; in the data active = inhibition above about 25%;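 also: 0% = vehicle and 100% = reference inhibitor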
# UPR XBP1 act: activators of adaptive arm of unfolded protein response (XBP1); CHO-XBP1 luciferase reporter, IRE1-XBP1 UPR activation, luminescence; percent of tunicamycin response, DMSO as zero; activation, % at 20 µM; 330,000 tested, 0.33% active;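 active = versus positive control, 20 µM dose yields 30% or more activation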;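 also: 100% = tunicamycin at 10 µg/mL and 0% = DMSO only wells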
#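 Signal: luciferase luminescence; Assay system: CHO-XBP1 luciferase reporter cells; Amount: one thousand reporter cells per well; Dosing: 20 µM single concentration, DMSO 1%; Benchmarks: high control tunicamycin 10 µg/mL final, low control DMSO vehicle only; Schedule: 6 h compound exposure at 37 °C, 5% CO2; Evaluation: percent activation relative to tunicamycin reference.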
# UPR CHOP act: apoptotic UPR (CHOP) activation. CHO-CHOP luciferase reporter, luminescence; percent of tunicamycin response over DMSO baseline. activation, % at 10 µM. 330,000 tested, 0.34% active;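 active = at 10 µM dose, activation of 40% or more, normalized to positive control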;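 also: 100% = tunicamycin at 10 µg/mL and 0% = DMSO alone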
#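 Assay system: CHO-CHOP cells, stable luciferase reporter of PERK-eIF2a-CHOP signalling / Buffer or medium: F12 plus 10% serum / Compound dosing: one dose, 10 µM in 0.5% DMSO / Times: 6 h compound treatment, 37 °C / Technique: luciferase luminescence / Read-out: % reporter activation, DMSO baseline versus tunicamycin full activation / Benchmarks: tunicamycin and DMSO controls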
# NOD2 RIPK2 PPI: blocks binding of human NOD2 to RIPK2. O43353. CHO BLA complementation NOD2-RIPK2, CCF4 ratio. inhibition, % at 4.98 µM. 360,000 tested, 0.38% active; in the data active = inhibition above about 21%;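 also: 0% = vehicle only and 100% = reference blocker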
# Target sequence (O43353 whole entry, looked up): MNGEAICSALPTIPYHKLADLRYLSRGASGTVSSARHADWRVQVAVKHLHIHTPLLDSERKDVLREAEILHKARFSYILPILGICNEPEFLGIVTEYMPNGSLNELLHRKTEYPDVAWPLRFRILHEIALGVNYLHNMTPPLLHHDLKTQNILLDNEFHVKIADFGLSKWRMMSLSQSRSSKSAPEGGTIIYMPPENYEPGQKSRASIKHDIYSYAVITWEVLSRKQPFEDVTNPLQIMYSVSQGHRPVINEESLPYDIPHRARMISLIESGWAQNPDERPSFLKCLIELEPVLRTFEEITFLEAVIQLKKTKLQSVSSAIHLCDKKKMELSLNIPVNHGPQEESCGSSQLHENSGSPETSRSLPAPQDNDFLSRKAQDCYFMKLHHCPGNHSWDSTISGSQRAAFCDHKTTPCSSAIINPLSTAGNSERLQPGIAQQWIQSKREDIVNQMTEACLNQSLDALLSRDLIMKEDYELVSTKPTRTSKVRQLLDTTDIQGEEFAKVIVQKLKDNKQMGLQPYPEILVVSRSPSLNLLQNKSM
# TLR9-MyD88 inh: TLR9-MyD88 interaction inhibition. Q9NR96+Q99836. CHO BLA complementation TLR9-MyD88, CCF4 FRET ratio. inhibition, % at 4.98 µM. 340,000 tested, 0.21% active. AID 504734;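 active = inhibition above the mean over all tested compounds plus 3 SD, cut at about 21% in these data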;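 also: 0% = DMSO only wells and 100% = clavulanate BLA inhibitor control wells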
# CHOP inh: inhibitors of CHOP induction in ER stress response; inhibition, % at 10 µM; AID 2732; CHO-K1 CHOP-promoter luciferase, tunicamycin-induced, 15-18 h; 220,000 tested, 3.8% active;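 active = compounds that reduced the stress-induced luciferase reporter signal by more than about 70% of percent inhibition, limit read from the data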;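 also: 0% = tunicamycin plus vehicle and 100% = wells without tunicamycin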
# CHOP UPR conf: apoptotic UPR (CHOP) activation, confirmed; 1,000 tested, 64% active; AID 463112; activation, % at 10 µM; CHO-CHOP cells, CHOP-luciferase reporter luminescence; percent of tunicamycin response, DMSO as zero; shares compounds with UPR CHOP act; in the data active = activation above about 33%;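 also: 0% = DMSO wells and 100% = tunicamycin 10 µg/mL wells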
# Numbers without * were called inactive; . = no result given. The full list was thinned out, with hits kept by preference.
SMILES,TLR4 MyD88 comp,UPR XBP1 act,UPR CHOP act,NOD2 RIPK2 PPI,TLR9-MyD88 inh,CHOP inh,CHOP UPR conf
O=C(Nc1nc2ccc(F)cc2s1)c1ccccn1,9.2,-7.7,79.9*,.,.,81.4*,73.2*
Cn1c2ccccc2c(=O)c2c(=O)n(-c3ccccc3)c(-c3ccc(C(C)(C)C)cc3)nc21,.,20.9,58.9*,9.2,-1.4,-41.3,-1.5
COc1ccc(-c2cc3ccccc3oc2=O)cc1NC(=S)NC(=O)c1ccc2c(c1)OCCO2,-5.3,198.5*,86.5*,0.1,-5.2,-13.1,55.0*
CCS(=O)(=O)c1cc([N+](=O)[O-])c(Sc2ccccc2NC(C)=O)s1,.,1.5,59.3*,-3.4,-9.9,-182.5,14.7
CCc1ccccc1NC(=S)N=Nc1c(O)n(C)c2ccc(S(=O)(=O)N3CCOCC3)cc12,-6.5,0.1,51.5*,-10.4,0.1,-69.1,52.8*
Clc1ccc(/C=N/c2c(-c3ccc(Cl)cc3)nc3n2CCS3)cc1,4.8,-0.4,6.1,4.9,-3.0,-22.0,.
O=[N+]([O-])c1ccc(C=Nc2ccc(Cl)c([N+](=O)[O-])c2)s1,-1.8,-3.2,60.6*,-1.9,0.4,-25.4,49.2*
CCc1cc2c(=O)[nH]c(-c3ccccn3)nc2s1,-5.4,11.4,289.7*,-1.9,6.9,47.4,246.7*
Cc1cc(C)n(-c2nc(NCCO)c3c4c(sc3n2)CCCC4)n1,2.6,2.5,2.6,-5.2,0.1,-64.7,.
O=C(N/N=C(\c1ccccc1)c1cccnc1)c1cccc(F)c1,.,-5.2,51.2*,17.4,7.8,.,90.7*
Cc1nc2ccc(Cl)cc2[nH]1,.,.,.,-3.2,-1.3,.,.
COC(=O)Cc1cc(OC)c(OC)cc1S(=O)(=O)N(C)C,-8.0,-1.6,-0.4,-2.6,-4.5,14.2,.
COc1cc2nc(C3CCC3)n(NC(=O)c3ccco3)c(=O)c2cc1OC,-4.9,-1.4,3.2,1.4,2.0,-9.2,.
COc1cc(C(=O)Sc2ccc(Cl)cc2)cc(OC)c1OC,-1.7,21.3,54.6*,4.5,6.2,61.5,72.8*
CCc1nnc(NC(=O)C(CC)c2ccccc2)s1 (centres undefined),-1.7,-4.9,1.1,-3.2,-11.5,8.9,.
NC(=O)c1ccc(N2CCN(c3ncc(C(F)(F)F)cc3Cl)CC2)cc1,.,0.2,0.1,-4.7,-1.4,10.4,.
COC(=O)c1cc(S(=O)(=O)N2CCCCC2)c[nH]1,.,-1.0,-0.9,-3.2,-10.6,.,.
CCOC(=O)CSc1cccc2cccnc12,2.8,5.2,231.4*,-0.8,4.0,2.1,202.2*
NNC(=O)c1ccc(CSc2cccc3cccnc23)cc1,0.3,-1.8,3.7,-8.8,7.3,-21.2,.
COC(=O)c1c(C(=O)OC)c(-c2ccc(Cl)cc2)n2c1CS(=O)(=O)C2,-19.1,-2.4,-1.2,-8.7,.,2.3,.
Cc1ccc(C2c3c(oc4ccccc4c3=O)C(=O)N2c2nncs2)cc1 (centres undefined),.,-1.4,-0.3,-2.6,9.5,30.6,.
O=C(Nc1cc(S(=O)(=O)Nc2ccc(Cl)cc2)ccc1O)c1ccc(S(=O)(=O)N2CCCCCC2)cc1,1.7,-3.1,-0.9,-5.2,0.3,-1.1,.
O=C(O)CSc1nnc(-c2ccc(Cl)cc2Cl)n1-c1ccc(Cl)cc1,.,-3.5,1.7,-3.3,-6.0,.,.
Cc1cc(C(=O)CCl)c(C)n1-c1cccc([N+](=O)[O-])c1,10.2,-2.5,174.5*,4.4,-21.4,104.2*,30.8
C[C@@H]1[C@H]2[C@@H](O[C@@H]3O[C@H](CO)[C@@H](O)[C@H](O)[C@H]3O)OC=C(C(=O)O)[C@H]2C[C@@H]1O,.,-1.9,-0.3,-0.3,-11.1,.,.
SMILES,TLR4 MyD88 comp,UPR XBP1 act,UPR CHOP act,NOD2 RIPK2 PPI,TLR9-MyD88 inh,CHOP inh,CHOP UPR conf
Cc1c(NC(=S)NC(=O)c2sc3ccccc3c2Cl)cccc1C(=O)O,-5.4,-4.8,-2.7,-3.5,-7.4,-3.6,.
COc1cccc(-c2nnc3n2N=C(c2cc(OC)ccc2OC)CS3)c1,4.6,8.4,3.0,-2.5,-4.6,48.2,.
O=C(O)CC1CCC(=C(Cl)Cl)C1 (centres undefined),4.3,-5.9,46.5*,-4.9,6.2,79.0*,64.6*
CCCCOc1ccc(N2C(=O)CC(N(O)c3ccccc3)C2=O)cc1 (centres undefined),-9.4,4.4,146.5*,3.8,3.8,8.0,164.8*
O=C(COC(=O)c1ccc(NC(=O)C2CC=CCC2C(=O)O)cc1)c1ccccc1 (centres undefined),.,-1.2,2.2,-2.0,-3.1,.,.
CC1=C(C(=O)N2CCCCCC2)CC(CC(=O)NCC2CCCCC2)C(=O)N1Cc1ccc(F)cc1 (centres undefined),.,.,.,-5.0,.,.,.
CCCCCOc1ccc(N2C(=O)CC(N(O)c3ccccc3)C2=O)cc1 (centres undefined),5.0,-0.9,112.4*,-8.8,-4.4,38.2,142.8*
COc1ccc(NC(=O)COc2cccc3c2CCN(C)C3=O)c(OC)c1,.,-2.8,-0.2,-1.5,-10.0,.,.
CCOc1ccc2c(c1)C(=NNC(=O)c1ccncc1)c1cc(OCC)ccc1-2,-11.7,4.6,50.4*,2.0,-4.1,-4.8,43.3*
Oc1ccc(-c2csc(Nc3ccccn3)n2)cc1O,.,8.9,167.7*,10.9,-11.1,.,130.3*
CCOC(=O)c1cnc(-n2nc(C)cc2C)nc1Nc1ccc(N(C)C)cc1,-6.3,35.9*,72.6*,-5.9,1.9,-111.0,35.0*
O=c1[nH]c2cc3c(cc2cc1C(c1nnnn1Cc1ccccc1)N1CCCc2ccccc21)OCO3 (centres undefined),1.8,12.4,265.0*,.,.,24.6,2.0
FC(F)(F)C1=Nc2cccc3cccc(c23)N1,.,-0.5,62.2*,-2.0,-7.8,.,26.7
CN(C)C=Nc1nonc1-c1ccccc1,.,-0.2,2.1,0.2,-8.5,9.5,.
Oc1ccccc1CNc1ccc(Br)cn1,12.1,0.2,4.1,6.3,4.1,-9.1,.
O=C(Oc1ccccc1/C=C\C(=O)c1cc2ccccc2o1)c1ccccc1,7.0,27.4,73.1*,-4.5,-6.9,-36.6,243.9*
Cc1cc(C)nc(N2CCCC(C(=O)NCCc3ccccc3F)C2)n1 (centres undefined),9.9,1.6,0.1,-1.5,4.0,31.1,.
Cn1cc(/C=C2\SC(=O)NC2=S)c2ccccc21,3.8,17.5,50.9*,-2.0,-0.1,39.9,66.6*
Cc1nc(SCC(=O)O)c2oc3ccccc3c2n1,-22.1,-1.2,-2.6,-9.7,-1.4,-6.8,.
C/C(CC(=O)Nc1ccc2c(c1)OCCO2)=N\NC(=O)COc1ccc(Cl)c(C)c1,.,-1.8,-1.8,-0.7,-4.1,.,.
CCOC(=O)N1CCN(Cc2cc(Cl)c3cccnc3c2O)CC1,2.2,18.5,105.2*,.,.,82.7*,116.1*
COc1ccc(-c2cc(C(F)(F)F)nc(S(=O)(=O)CCCC(=O)Nc3cccc(O)c3)n2)cc1OC,11.9,6.2,55.4*,-3.9,.,-125.0,22.2

# Bioassay records from PubChem BioAssay.
